The text below walks through data of ChEMBL document CHEMBL3232797, “Targeting Staphylococcus aureus quorum sensing with nonpeptidic small molecule inhibitors” (J Med Chem, 2014).

In brackets after ≈: the same amount, converted by molar mass. Activity calls are given as the source filed them. No cut-off for these calls is given here.

In data set [1] the test system is Staphylococcus aureus. The data set can be described thus: Inhibition of AIP-1-induced AgrC-I activation in Staphylococcus aureus RN6390B up to 100 uM after 55 mins by beta-lactamase reporter assay. The method, boiled down: (§1)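 The reporter strain was S. aureus RN6390B (pRN6683) carrying agrP3::blaZ. It was grown overnight at 37 °C in CYGP with 5 μg/mL chloramphenicol, diluted 1/100, and grown to OD600 ≈ 0.4. Cells were exposed to AIP-1 (0.01 nM–10 μM) plus compound (0–100 μM) for 55 min at 37 °C, quenched with sodium azide, and read as β-lactamase activity by nitrocefin. Triplicates were run on ≥2 occasions, with IC50 fitted.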

Data set [2] deals with Staphylococcus aureus. Put plainly: Antimicrobial activity against Staphylococcus aureus RN6390B assessed as growth inhibition up to 100 uM after 18 hrs by spectrophotometry. The class given is functional, organism-based. The method, boiled down:
(§2)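 Staphylococci were grown at 37 °C with shaking in LB, Mueller–Hinton or CYGP broth, with or without test compound. Growth curves were followed as OD600 over 18 h.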

Data set [3] in a line: Inhibition of AIP-1-induced AgrC-I activation in Staphylococcus aureus RN6390B after 55 mins by beta-lactamase reporter assay. The method, boiled down:
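agrP3::blaZ reporter strain RN6390B (pRN6683) grown overnight at 37 °C in CYGP with 5 μg/mL chloramphenicol, diluted 1/100, grown with shaking to OD600 ≈ 0.4. Incubated with AIP-1 (0.01 nM to 10 μM) plus compounds (0–100 μM) for 55 min at 37 °C; quenched with sodium azide; β-lactamase read with nitrocefin. Triplicate, ≥2 independent occasions; IC50 fitted.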

Data set [4] concerns Staphylococcus aureus. The data set can be described thus: Antimicrobial activity against Staphylococcus aureus USA300 assessed as growth inhibition at 100 uM after 18 hrs by spectrophotometry. The class given is functional, organism-based. The procedure, abridged: as §2
The subject of data set [5] is Staphylococcus aureus. The data set can be described thus: Antimicrobial activity against Staphylococcus aureus RN6390B assessed as growth inhibition after 18 hrs by spectrophotometry. Format: functional.
For data set [6], the system named is Staphylococcus aureus. The data set can be described thus: Antimicrobial activity against Staphylococcus aureus Newman in NMRI mouse septic arthritis model. Format: functional, organism-based. The procedure, abridged:
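Mice were given test agent at 10 mg/kg body weight or PBS (control) and then challenged with S. aureus. Arthritis frequency and arthritic index were scored over a 10 day period.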

Data set [7] is described as follows: Iron-chelating activity at 50 uM by Chrome Azurol S […] assay. Format: physicochemical. The method, boiled down:
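Chrome azurol S (CAS) assay with compounds at 50 μM. Desferrioxamine (10 μM) served as positive control and MeCN as solvent control.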

Data set [8] deals with Staphylococcus aureus. The data set can be described thus: Inhibition of Staphylococcus aureus adherence to human nasal squamous epithelial cells at 10 uM after 1 hr. The class given is functional, organism-based. The note with it: Epithelial cell. The procedure, abridged:
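Desquamated human nasal squamous epithelial cells, untreated or compound-treated, were incubated with S. aureus. Bound bacteria were counted per 100 nasal cells, as the mean of three experiments run in duplicate.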

For data set [9], the system named is Staphylococcus aureus. Put plainly: Noncompetitive inhibition of AgrC-I in AIP-1-induced Staphylococcus aureus RN6390B assessed as reduction in maximum level of activation at 25 to 100 uM after 55 mins by kinetic study relative to control. The procedure, abridged:
as §1

For data set [10], the system named is Staphylococcus aureus. Put plainly: Noncompetitive inhibition of AgrC-I in AIP-1-induced Staphylococcus aureus RN6390B at 25 to 100 uM after 55 mins by kinetic study. The procedure, abridged:
as §1

Data set [11] deals with Staphylococcus aureus. Put plainly: Noncompetitive inhibition of AgrC-I in AIP-1-induced Staphylococcus aureus RN6390B at 5 to 25 uM after 55 mins by kinetic study. The method, boiled down: as §1

As to `CCCCCCCCCC(=O)CC(=O)N[C@@H](CCO)C(=O)O`, the inhibition result in the data set with Staphylococcus aureus [1] was “inactive”. Further, the “growth inhibition (GI)” value in the data set with Staphylococcus aureus [2] was “inactive”.

On to `CCCCCCC/C(O)=C1/C(=O)N[C@@H](CCO)C1=O`, for which the midpoint of inhibition in [3], the IC50, lay at 42 µM. Moreover, the “growth inhibition (GI)” value in the data set on Staphylococcus aureus [4] and with Staphylococcus aureus [2] was “inactive” in each case.

Take `O=C(Cc1ccc(Br)cc1)C1=C(O)COC1=O`: in the data set with Staphylococcus aureus [1], the inhibition result was “inactive”. Also, the “growth inhibition (GI)” value in the data set on Staphylococcus aureus [2] was “inactive”.

Turning to `CCCCCCCCCC(=O)CC(=O)N[C@H]1CCNC1=O`, the inhibition result in the data set on Staphylococcus aureus [1] is “inactive”. Besides, the “growth inhibition (GI)” value with Staphylococcus aureus [2] is “inactive”.

Compound `CCCCCCCCC/C(O)=C1/C(=O)N[C@H](CCO)C1=O` displayed a half-maximal inhibitory concentration (IC50) in [3] of 28 µM. In the data set with Staphylococcus aureus [2], the “growth inhibition (GI)” value was “inactive”.

Consider `O=C(Cc1ccc([N+](=O)[O-])cc1)C1=C(O)COC1=O`, for which the inhibition result in the data set with Staphylococcus aureus [1] is “inactive”. Further, the “growth inhibition (GI)” value in the data set with Staphylococcus aureus [2] is “inactive”.

As to `CCCCCCCCN(C)C(=O)CC(=O)N[C@H]1CCOC1=O`, the inhibition result in the data set with Staphylococcus aureus [1] was “inactive”. Also, the “growth inhibition (GI)” value with Staphylococcus aureus [2] was “inactive”.

In the case of `CC(C)CCCCCCC(=O)C1=C(O)COC1=O`, the inhibition result in the data set on Staphylococcus aureus [1] was “inactive”. Further, the “growth inhibition (GI)” value with Staphylococcus aureus [2] was “inactive”.

With `CCCCCCCCCC/C(O)=C1/C(=O)N[C@@H](CCO)C1=O`, the MIC with Staphylococcus aureus [5] was determined as 50 µM (≈ 15.6 µg/mL). In data set [3], the IC50 was 10 µM.

With `CCCCCCCCC/C(O)=C1/C(=O)N[C@@H](CCO)C1=O`, the MIC in the data set with Staphylococcus aureus [5] is 100 µM (≈ 29.7 µg/mL). The outcome with Staphylococcus aureus [6] was inactive. Besides, the IC50 in data set [3] stood at 42 µM. Also, the outcome in data set [7] was Active. Also, the inhibition result in the data set with Staphylococcus aureus [8] was “Active”. The fold change (FC) in the data set on Staphylococcus aureus [9] came out at 10.

Consider `CCCCCCCCCC(=O)CC(=O)Nc1nccs1`, for which the inhibition result with Staphylococcus aureus [1] was “inactive”. In addition, the “growth inhibition (GI)” value with Staphylococcus aureus [2] is “inactive”.

On to `O=C(CCCC1CCCCC1)CC(=O)N[C@H]1CCOC1=O`, for which, in the data set on Staphylococcus aureus [1], the inhibition result is “inactive”. Besides, the “growth inhibition (GI)” value in the data set on Staphylococcus aureus [2] was “inactive”.

As to `CCCCCCCCCC(=O)CC(=O)N[C@@H]1CCOC1=O`, the MIC in the data set with Staphylococcus aureus [5] was determined as 100 µM (≈ 29.7 µg/mL). The compound further had an IC50 in data set [3] of 37 µM.

For the compound `CCCCCCCCCCCC(=O)N[C@H]1CCOC1=O`, the inhibition result in the data set with Staphylococcus aureus [1] was “inactive”. Also, the “growth inhibition (GI)” value in the data set with Staphylococcus aureus [2] is “inactive”.

For `CCCCCCCCC/C(O)=C1/C(=O)N[C@@H](C)C1=O`, the MIC with Staphylococcus aureus [5] stood at 100 µM (≈ 26.7 µg/mL). In data set [3], this compound displayed an IC50 of 20 µM.

Turning to `CCCCCCCCCC(=O)CC(=O)N[C@H]1CCC(=O)NC1=O`, the inhibition entry in the data set with Staphylococcus aureus [1] is “inactive”. Also, the “growth inhibition (GI)” value in the data set with Staphylococcus aureus [2] was “inactive”.

On to `O=C1N[C@@H](CCO)C(=O)/C1=C(/O)Cc1ccc([N+](=O)[O-])cc1`, for which the inhibition result in the data set on Staphylococcus aureus [1] was “inactive”. Moreover, the “growth inhibition (GI)” value with Staphylococcus aureus [2] is “inactive”.

As for `CCCCCCCCCC(O)CC(=O)N[C@H]1CCOC1=O` (stereo not given in full), the inhibition entry in the data set with Staphylococcus aureus [1] was “inactive”. Further, in the data set with Staphylococcus aureus [2], the “growth inhibition (GI)” value is “inactive”.

On to `CCCCC/C=C/CCC(=O)CC(=O)N[C@H]1CCOC1=O`, for which the inhibition entry in the data set on Staphylococcus aureus [1] is “inactive”. Moreover, the “growth inhibition (GI)” value in the data set with Staphylococcus aureus [2] is “inactive”.

On to `O=C1N[C@@H](CCO)C(=O)/C1=C(/O)CCCC1CCCCC1`, for which, in the data set with Staphylococcus aureus [1], the inhibition result was “inactive”. Also, the “growth inhibition (GI)” value with Staphylococcus aureus [2] is “inactive”.

As to `CCC/C(O)=C1/C(=O)N[C@@H](CCO)C1=O`, the inhibition entry in the data set on Staphylococcus aureus [1] was “inactive”. The “growth inhibition (GI)” value with Staphylococcus aureus [2] was “inactive”.

As for `O=C(CCCc1ccccc1)CC(=O)N[C@H]1CCOC1=O`, the inhibition result in the data set with Staphylococcus aureus [1] is “inactive”. In addition, in the data set on Staphylococcus aureus [2], the “growth inhibition (GI)” value is “inactive”.

Take `CCCCCCCCCC(=O)CC(=O)O[C@H]1CCOC1=O`: the inhibition entry with Staphylococcus aureus [1] was “inactive”. Also, the “growth inhibition (GI)” value with Staphylococcus aureus [2] was “inactive”.

`CCCCCCCCCC(=O)C1=C(O)COC1=O`: the MIC in the data set on Staphylococcus aureus [5] was found to be 50 µM (≈ 12.7 µg/mL). Further, the IC50 in data set [3] worked out at 21 µM. The Activity entry in data set [7] is recorded as “Not Active”.

Compound `CCCCCCCCCCCCCCCC(=O)C1=C(O)COC1=O` gave an IC50 in [3] of 13 µM. The “growth inhibition (GI)” value in the data set with Staphylococcus aureus [2] is “inactive”.

Take `CCCCCCCCCC(=O)CC(=O)N[C@H]1CCSC1=O`: the inhibition result in the data set on Staphylococcus aureus [1] is “inactive”. In the data set with Staphylococcus aureus [2], the “growth inhibition (GI)” value was “inactive”.

As to `CCCCCCCCCC(=O)CC(=O)N[C@H]1CC(=O)NC1=O`, in the data set on Staphylococcus aureus [1], the inhibition entry is “inactive”. Further, the “growth inhibition (GI)” value with Staphylococcus aureus [2] is “inactive”.

For the compound `CCCCCC/C=C\CCCC(=O)C1=C(O)COC1=O`, the 50% inhibitory concentration (IC50) in [3] was 88 µM. The “growth inhibition (GI)” value in the data set with Staphylococcus aureus [2] was “inactive”.

Take `CCCCCCCCCCCCC/C(O)=C1/C(=O)N[C@@H](CCO)C1=O`: the MIC in the data set on Staphylococcus aureus [5] is 12.5 µM (≈ 4.42 µg/mL). Besides, inhibition in data set [3] was half-maximal at 14 µM (IC50).

Consider `CCCCCC(=O)C1=C(O)COC1=O`, for which, in data set [7], the Activity entry is “Not Active”. In addition, the “growth inhibition (GI)” value in the data set with Staphylococcus aureus [2] is “inactive”.

For `CCCCCCCCC/C(O)=C1\C(=O)CNC1=O`, the MIC in the data set with Staphylococcus aureus [5] came out at 100 µM (≈ 25.3 µg/mL). This compound also came in with an IC50 in data set [3] of 30 µM.

As for `O=C(COc1ccc(Br)cc1)C1=C(O)COC1=O`, the inhibition entry in the data set with Staphylococcus aureus [1] was “inactive”. Further, the “growth inhibition (GI)” value with Staphylococcus aureus [2] was “inactive”.

`CCCCC/C=C/CCC(=O)C1=C(O)COC1=O`: the minimal inhibitory concentration (MIC) in the data set on Staphylococcus aureus [5] was determined as 50 µM (≈ 12.6 µg/mL). The compound further showed a 50% inhibitory concentration (IC50) in data set [3] of 22 µM.

For `CCCCCCCCCC(=O)CC(=O)C1=C(O)COC1=O`, the inhibition result in the data set on Staphylococcus aureus [1] was “inactive”. The “growth inhibition (GI)” value in the data set with Staphylococcus aureus [2] was “inactive”.

`CCCCCCCCCC(=O)CC(=O)N[C@H]1CCOC1=O`: the IC50 in data set [3] was determined as 22 µM. The inhibition result with Staphylococcus aureus [10] was “Active”.

Consider `CCCCCCCCCC(=O)CC(N)=O`, for which, in the data set on Staphylococcus aureus [1], the inhibition result is “inactive”. In the data set on Staphylococcus aureus [2], the “growth inhibition (GI)” value is “inactive”.

As for `CCCCCCCCCCC/C(O)=C1/C(=O)N[C@@H](CCO)C1=O`, in the data set on Staphylococcus aureus [5], the MIC came out at 25 µM (≈ 8.14 µg/mL). The same compound had an IC50 in data set [3] of 13 µM.

Regarding `CCCCCCCCOC(=O)CC(=O)N[C@H]1CCOC1=O`, in the data set on Staphylococcus aureus [1], the inhibition result was “inactive”. For the same compound, the “growth inhibition (GI)” value in the data set on Staphylococcus aureus [2] was “inactive”.

On to `CCCCCCCCCCCC(=O)C1=C(O)COC1=O`, for which the MIC in the data set with Staphylococcus aureus [5] stood at 25 µM (≈ 7.06 µg/mL). For the same compound, the midpoint of inhibition in data set [3], the IC50, lay at 6 µM. In addition, the Activity result in data set [7] is reported as “Not Active”. In the data set with Staphylococcus aureus [11], the inhibition result was “Active”.

`CCCCCCCCNC(=O)CC(=O)N[C@H]1CCOC1=O`: the inhibition entry in the data set with Staphylococcus aureus [1] was “inactive”. Further, the “growth inhibition (GI)” value with Staphylococcus aureus [2] was “inactive”.

`CCCC(=O)CC(=O)C1=C(O)COC1=O`: the inhibition entry with Staphylococcus aureus [1] was “inactive”. Moreover, in the data set on Staphylococcus aureus [2], the “growth inhibition (GI)” value was “inactive”.
